Compound activity from PubChem BioAssay.
Only some compounds are listed: those with a hit (about 3.8% of all), similar ones and a draw of the others.
KCNQ1 act – potentiates or activates the human KCNQ1 potassium channel; 0.35% of 310,000 active; B-score at 10 µM; CHO-K1 KCNQ1, thallium flux FluxOR fluorescence; hits give high values;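 active means fluorescence ratio B-score, a plate-corrected score, at least three library SD, with initial intensity B-score within 5 SD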
Target sequence (P51787 whole entry, looked up): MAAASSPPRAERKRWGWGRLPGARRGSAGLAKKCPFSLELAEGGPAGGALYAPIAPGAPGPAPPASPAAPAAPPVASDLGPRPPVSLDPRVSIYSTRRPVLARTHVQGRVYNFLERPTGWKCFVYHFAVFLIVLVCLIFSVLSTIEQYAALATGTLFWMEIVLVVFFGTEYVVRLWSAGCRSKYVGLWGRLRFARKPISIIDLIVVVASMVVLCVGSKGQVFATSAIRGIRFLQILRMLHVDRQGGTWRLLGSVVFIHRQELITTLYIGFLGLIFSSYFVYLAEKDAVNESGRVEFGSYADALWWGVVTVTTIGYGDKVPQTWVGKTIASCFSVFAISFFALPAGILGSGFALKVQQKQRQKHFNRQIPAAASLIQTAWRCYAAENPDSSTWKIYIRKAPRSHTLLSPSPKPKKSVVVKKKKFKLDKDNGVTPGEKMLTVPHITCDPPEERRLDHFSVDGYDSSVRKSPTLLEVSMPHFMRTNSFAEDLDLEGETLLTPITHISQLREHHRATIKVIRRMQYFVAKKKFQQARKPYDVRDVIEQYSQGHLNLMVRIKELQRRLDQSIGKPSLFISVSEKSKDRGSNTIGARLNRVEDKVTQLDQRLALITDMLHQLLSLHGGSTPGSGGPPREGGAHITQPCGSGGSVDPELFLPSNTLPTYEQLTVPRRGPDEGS
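assay system = KCNQ1-transfected CHO-K1 cells | medium = assay buffer with matched DMSO | probe or stimulus = depolarizing K+/Tl+ stimulus, K2SO4 and Tl2SO4 each 12.5 mM in 5x stock | dosing = single dose | incubation = dye 90 min, compound 20 min, room temperature | detection = kinetic FluxOR fluorescence, 10 s baseline plus 110 s post-stimulus | evaluation = ratio B score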
hERG rescue – compounds protecting human hERG from proarrhythmic drug block; activation (rescue from dofetilide block), less the hit threshold, % at 10 µM; CHO-hERG, FluxOR thallium flux, dofetilide IC70 present; 0.51% of 310,000 active; AID 1511;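 active means activation above the mean of controls blocked by dofetilide plus 5 SD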;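 further: thallium influx through hERG after potassium depolarization seen as dye fluorescence rise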
Kir21 inh – blocks the mouse Kir2.1 inward-rectifier potassium channel. P35561. HEK293-Kir2.1, FluxOR thallium flux fluorescence; hits give low values. B-score at 10 µM. 0.85% of 310,000 active;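 active means fluorescence ratio B-score at or below minus 3 SD of library scores, with starting-brightness B-score within 2 SD, cut at about -4.2 in these data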;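 further: channel flux triggered by added potassium and thallium sulfate stimulus; B-score of peak minus minimum fluorescence over baseline after thallium stimulus; more negative B-score means stronger Kir2.1 block with less thallium influx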
KCNQ1 block – blocks the human KCNQ1 potassium channel | 1.3% of 310,000 active | P51787 | CHO-K1 KCNQ1, FluxOR thallium flux fluorescence; hits give high values | B-score at 10 µM;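 active means compounds whose thallium flux B-score, printed positive for inhibition, exceeds three library SD while starting fluorescence stays within three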;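 further: channel opened by potassium depolarization with thallium stimulus after 20 min compound exposure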
KCNK9 inh – blocks the human KCNK9 two-pore domain potassium channel; B-score at 10 µM; 1.2% of 310,000 active; HEK293 KCNK9, FluxOR thallium flux fluorescence; hits give low values; Q9NPC2;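 active means ratio B-score over 3 SD below the library mean, with starting fluorescence within 5 SD of its mean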;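 further: negative B-score means less thallium flux so channel inhibition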
KCNK3 block – human KCNK3 channel inhibition, primary screen; O14649; 0.84% of 340,000 active; B-score at 10 µM; CHO-KCNK3 thallium flux, FluxOR fluorescence; hits give low values;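 active means B-score under library mean minus 4 SD, starting fluorescence ratio at most library mean plus 5 SD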;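 further: more negative B-score means stronger inhibition of thallium flux through KCNK3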
KCNK9 block conf – confirmation of human KCNK9 potassium channel inhibitors. shares compounds with KCNK9 inh. HEK293 KCNK9 cells, FluxOR thallium flux fluorescence. inhibition, % at 10 µM. 43% of 4,900 active;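 active means thallium signal inhibited by more than 5 SD of the compound-free buffer control wells, on both duplicate plates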;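 further: 0% = assay buffer control wells without compound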
Kir21 sel – mouse Kir2.1 off-target activity of KCNK9 modulators; AID 492993; Kir2.1 cells, FluxOR thallium flux fluorescence; inhibition, % at 10 µM; 4% of 4,900 active; shares compounds with KCNK9 inh;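 active means thallium signal drop more than 5 SD beyond the mean of the no-compound control wells, seen in both duplicate plates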;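 further: signal is fluorescence rise after thallium addition divided by baseline fluorescence; plate controls were assay buffer only for no effect and full block by chlorpromazine control for full effect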
KCNK9 uninduced – second counter-screen for KCNK9 modulators: effect in non-induced cells; 40% of 4,900 active; shares compounds with KCNK9 inh; inhibition, % at 10 µM; non-induced KCNK9-HEK293, FluxOR thallium flux;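 active means thallium signal drop beyond 5 SD of the untreated control mean, on both duplicate plates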;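 further: plate controls were buffer only IC0 wells for no effect and SID17386958 at its maximal inhibitory level for full effect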
Starred values were filed as active, the others as inactive; i = inactive; · = not tested or not shown.

SMILES | KCNQ1 act | hERG rescue | Kir21 inh | KCNQ1 block | KCNK9 inh | KCNK3 block | KCNK9 block conf | Kir21 sel | KCNK9 uninduced
O=C(/C=C/c1ccco1)Oc1cc(Br)cc(/C=N/NC(=O)c2ccccc2O)c1 | i | -11 | -0.61 | i | -14* | i | 76%* | i | 38%*
O=C(COC(=O)c1c2c(nc3ccccc13)CCN(Cc1ccccc1)C2)Nc1c(F)cccc1F | i | -7 | -0.21 | i | -8.3* | i | i | i | i
N#C/C(=C\c1cc(Cl)ccc1O)C(=O)NC1CCCCC1 | i | -8 | -0.73 | i | i | i | · | · | ·
COc1ccc(Oc2ccc(C(F)(F)F)cc2NC(=O)c2ccc(F)cc2)cc1 | i | -11 | -0.27 | 6* | i | i | i | i | i
CN(C(=O)COc1ccccc1)C1CCS(=O)(=O)C1 (stereo unspecified) | i | -5 | 2.6 | i | i | i | · | · | ·
CC1Oc2cc3oc4c(O)c(O)ccc4c(=O)c3c(O)c2C1(C)C (stereo unspecified) | i | -17 | 2.6 | 10* | i | i | i | i | i
CC(C)/C=C/C(=O)N1CCCC(N2CCN(c3ccccc3F)CC2)C1 (stereo unspecified) | i | -6 | -0.7 | i | i | i | i | i | i
Cc1sc2cc3c(c(C(=O)c4ccccc4)[n+]2c1C)-c1cccc2cccc-3c12 | i | -46 | -13* | i | -10* | · | 41%* | 64%* | 34%*
Cc1ccc(C)c(S(=O)(=O)NCc2ccc(C(=O)N3CCN(c4ccccc4)CC3)cc2)c1 | i | -15 | 0.69 | i | i | i | · | · | ·
CSc1ccc(CN(C)C(=O)CCNS(=O)(=O)c2ccc(C)c(C)c2)cc1 | i | -17 | -2.9 | i | i | i | i | i | i
O=C(Nc1nc(-c2cccs2)c(-c2ccccc2)s1)c1ccco1 | i | -16 | 0.11 | i | -9* | i | 62%* | i | 26%*
O=C1CCCc2oc3c(cc(NS(=O)(=O)c4ccc5c6c(cccc46)C(=O)N5)c4ccccc43)c21 | i | -26 | -1.9 | i | i | i | · | · | ·
O=S(=O)(c1cccc2cccnc12)N1CCN(c2ccccc2)CC1 | i | -17 | -0.01 | i | i | i | · | · | ·
COC(=O)c1ccc(N2OC3(C)C=CC2CC3)cc1 (stereo unspecified) | i | -5 | -1.5 | i | i | i | · | · | ·
Cc1ccc(CNC(=O)COC(=O)c2cc3c(s2)CCC(C)C3)cc1 (stereo unspecified) | i | -11 | -0.44 | i | i | i | · | · | ·
O=C(c1ccccc1)c1c2c(cc3sc4ccccc4[n+]13)-c1cccc3cccc-2c13 | · | · | · | · | · | i | · | · | ·
Cc1cc(C)c2nc(N3CCN(C)CC3)c(C#N)cc2c1 | i | -12 | -1.2 | i | i | i | · | · | ·
CCN(CCCn1c(SCC#N)nc2ccccc2c1=O)c1ccccc1 | i | -15 | 0.61 | i | -11* | -9.3* | 44%* | i | 28%*
CCOc1ccc(NC(=O)CN(c2cc(C)cc(C)c2)S(=O)(=O)c2c(C)noc2C)cc1 | i | -2 | 0 | i | i | i | · | · | ·
O=[N+]([O-])c1cccc(/C=N/N2CCN(Cc3ccc(Cl)cc3)CC2)c1 | i | -3 | -2.2 | i | i | i | · | · | ·
Cc1csc2sc(-c3ccnc(SCC(=O)NCc4ccccc4)n3)c(C)c12 | i | -10 | 1.9 | i | -9.2* | i | i | i | 32%*
CNC(=O)Cn1nc(C)c2ccccc2c1=O | i | -12 | 0.07 | i | i | i | · | · | ·
